Test results: ChEMBL document CHEMBL2396573, “Synthesis and evaluation of 8-amino-[1,2,4]triazolo[4,3-a]pyridin-3(2H)-one derivatives as glycogen synthase kinase-3 (GSK-3) inhibitors” (Bioorg Med Chem Lett, 2013)

Key:
[1] = Inhibition of GSK3 in rat […] cells assessed as reduction in glucose production after overnight incubation by fluorescence assay; type: cell-based
How it was run: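 Rat hepatoma H4IIE cells grown in DMEM + 10% FBS, 2 mM L-glutamine and penicillin–streptomycin at 37 °C, 5% CO2, and passaged at 75% confluence. Plated at 100,000 cells/well, attached ~3 h, then PBS-washed and held overnight in glucose- and serum-free DMEM with 20 mM lactate and 2 mM pyruvate. Compounds, diluted in this medium, added overnight. Glucose in medium read with Amplex Red/glucose oxidase (30 min, dark; ex 560/em 615 nm); mean of triplicates.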

[2] = target: Glycogen synthase kinase-3 (Homo sapiens, UniProt P49840+P49841); assay: Inhibition of recombinant human GSK3 using YRRAAVPPSPSLSRHSSPHQ(pS)EDEEE as substrate preincubated for 10 mins followed by [33P-gamma]-ATP addition measured after 30 mins by liquid scintillation counting analysis; type: protein assay
How it was run: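 Reaction started with 1 µM ATP […] 33P-γ-ATP, run 30 min at 30 °C, and stopped with 3% phosphoric acid. Product captured on P81 paper and read by scintillation counting. IC50 is the mean of triplicates.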

Homo sapiens = species on record: Homo sapiens; assay: Inhibition of human PKA at 10 uM relative to control
[3] = target: Cyclin-dependent kinase 5/CDK5 activator 1 (Homo sapiens) (UniProt Q00535+Q15078); assay: Inhibition of human CDK5/p25 at 10 uM relative to control; type: protein-complex assay
[4] = Elimination half life in rat at 5 mg/kg, po by LC/MS/MS analysis; type: ADME, organism-based; parameters: dose 5 mg/kg, route oral; conditions: in vivo, read-out: beta t1/2 (converted)
How it was run: (§1)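 Rat PK, n = 3 animals; iv dose 3 mg/kg, oral dose 5 mg/kg. Plasma levels quantified by LC/MS/MS after dosing. Derived parameters: AUC0–inf, clearance, elimination half-life and oral bioavailability (F).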

[5] = target: Glycogen synthase kinase-3 alpha (Homo sapiens) (UniProt P49840); assay: Inhibition of human GSK3alpha at 10 uM relative to control
[6] = Elimination half life in rat at 3 mg/kg, iv by LC/MS/MS analysis; type: ADME, organism-based; parameters: dose 3 mg/kg, route intravenous; conditions: in vivo, read-out: beta t1/2 (converted); how it was run: as §1
[7] = target: 5'-AMP-activated protein kinase catalytic subunit alpha-1 (Homo sapiens) (UniProt Q13131); assay: Inhibition of human AMPKalpha1 at 10 uM relative to control
[8] = target: 3-phosphoinositide-dependent protein kinase 1 (Homo sapiens) (UniProt O15530); assay: Inhibition of human PDK1 at 10 uM relative to control
[9] = target: Mitogen-activated protein kinase 8 (Homo sapiens) (UniProt P45983); assay: Inhibition of human JNK1alpha1 at 10 uM relative to control
[10] = Drug uptake in ICR mouse brain at 30 mg/kg, iv measured at 0.25 hrs by LC/MS/MS analysis; type: ADME, organism-based; parameters: dose 30 mg/kg, route intravenous; conditions: read-out: Drug uptake
How it was run: (§2)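 ICR mice, n = 3, given a single iv dose of 30 mg/kg. Plasma (ng/ml) and brain (ng/g) concentrations measured by LC/MS/MS at 0.25 and 0.75 h. Brain/plasma ratio taken from these paired values.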

[11] = Plasma concentration in ICR mouse at 30 mg/kg, iv measured at 0.25 hrs by LC/MS/MS analysis; type: ADME, organism-based; parameters: dose 30 mg/kg, route intravenous; how it was run: as §2
[12] = target: Serine/threonine-protein kinase Chk1 (Homo sapiens) (UniProt O14757); assay: Inhibition of human CHK1 at 10 uM relative to control
[13] = Ratio of drug level from brain to plasma in ICR mouse at 30 mg/kg, iv measured at 0.75 hrs; type: ADME, organism-based; parameters: dose 30 mg/kg, route intravenous; conditions: read-out: BPR; how it was run: as §2
[14] = target: Phosphorylase b kinase gamma catalytic chain, liver/testis isoform (Homo sapiens) (UniProt P15735); assay: Inhibition of human PhKgamma2 at 10 uM relative to control
[15] = target: Ribosomal protein S6 kinase alpha-3 (Homo sapiens) (UniProt P51812); assay: Inhibition of human RSK2 at 10 uM relative to control
[16] = target: Casein kinase II (Homo sapiens) (UniProt P67870+P68400+P19784); assay: Inhibition of human CK2 at 10 uM relative to control; type: protein-complex assay
[17] = target: Serine/threonine-protein kinase Sgk1 (Homo sapiens) (UniProt O00141); assay: Inhibition of human SGK at 10 uM relative to control
[18] = Plasma concentration in ICR mouse at 30 mg/kg, iv measured at 0.75 hrs by LC/MS/MS analysis; type: ADME, organism-based; parameters: dose 30 mg/kg, route intravenous; how it was run: as §2
[19] = target: Protein kinase C alpha type (Homo sapiens) (UniProt P17252); assay: Inhibition of human PKCalpha at 10 uM relative to control
[20] = target: RAC-alpha serine/threonine-protein kinase (Homo sapiens) (UniProt P31749); assay: Inhibition of human PKBalpha at 10 uM relative to control
[21] = target: CDK2/Cyclin A2 (Homo sapiens) (UniProt P24941+P20248); assay: Inhibition of human CDK2/cyclinA at 10 uM relative to control; type: protein-complex assay
[22] = Clearance in rat at 3 mg/kg, iv by LC/MS/MS analysis; type: ADME, organism-based; parameters: dose 3 mg/kg, route intravenous; conditions: in vivo; how it was run: as §1
[23] = target: Dual specificity mitogen-activated protein kinase kinase 1 (Homo sapiens) (UniProt Q02750); assay: Inhibition of human MEK1 at 10 uM relative to control
[24] = target: MAP kinase-activated protein kinase 5 (Homo sapiens) (UniProt Q8IW41); assay: Inhibition of human PRAK at 10 uM relative to control
[25] = target: Mitogen-activated protein kinase 13 (Homo sapiens) (UniProt O15264); assay: Inhibition of human SAPK4 at 10 uM relative to control
[26] = Solubility of the compound in water; type: physicochemical
[27] = target: Ribosomal protein S6 kinase alpha-5 (Homo sapiens) (UniProt O75582); assay: Inhibition of human MSK1 at 10 uM relative to control
[28] = target: Glycogen synthase kinase-3 beta (Homo sapiens) (UniProt P49841); assay: Inhibition of human GSK3beta at 10 uM relative to control
[29] = target: Mitogen-activated protein kinase 1 (Homo sapiens) (UniProt P28482); assay: Inhibition of human MAPK1 at 10 uM relative to control
[30] = Oral bioavailability in rat at 5 mg/kg by LC/MS/MS analysis; type: ADME, organism-based; conditions: in vivo; how it was run: as §1
[31] = target: Tyrosine-protein kinase Lck (Homo sapiens) (UniProt P06239); assay: Inhibition of human LCK at 10 uM relative to control
[32] = target: Rho-associated protein kinase 2 (Homo sapiens) (UniProt O75116); assay: Inhibition of human ROCK-2 at 10 uM relative to control
[33] = AUC (0 to infinity) in rat at 3 mg/kg, iv by LC/MS/MS analysis; type: ADME, organism-based; parameters: time infinity, dose 3 mg/kg, route intravenous; conditions: plasma
How it was run: (§3)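 Rat pharmacokinetics with n = 3 per group. Compound given iv at 3 mg/kg or po at 5 mg/kg. Concentrations were measured by LC/MS/MS after administration. AUC0–inf is the area under the concentration–time curve. Clearance, elimination half-life and bioavailability were derived in the same study.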

[34] = target: Mitogen-activated protein kinase 11 (Homo sapiens) (UniProt Q15759); assay: Inhibition of human SAPK2B at 10 uM relative to control
[35] = target: Mitogen-activated protein kinase 12 (Homo sapiens) (UniProt P53778); assay: Inhibition of human SAPK3 at 10 uM relative to control
[36] = AUC (0 to infinity) in rat at 5 mg/kg, po by LC/MS/MS analysis; type: ADME, organism-based; parameters: time infinity, dose 5 mg/kg, route oral; conditions: plasma; how it was run: as §3
[37] = Drug uptake in ICR mouse brain at 30 mg/kg, iv measured at 0.75 hrs by LC/MS/MS analysis; type: ADME, organism-based; parameters: dose 30 mg/kg, route intravenous; conditions: read-out: Drug uptake; how it was run: as §2
[38] = target: Mitogen-activated protein kinase 14 (Homo sapiens) (UniProt Q16539); assay: Inhibition of human SAPK2A at 10 uM relative to control
[39] = target: MAP kinase-activated protein kinase 2 (Homo sapiens) (UniProt P49137); assay: Inhibition of human MAPKAP-K2 at 10 uM relative to control
[40] = Ratio of drug level from brain to plasma in ICR mouse at 30 mg/kg, iv measured at 0.25 hrs; type: ADME, organism-based; parameters: dose 30 mg/kg, route intravenous; conditions: read-out: BPR; how it was run: as §2
[41] = target: Ribosomal protein S6 kinase beta-1 (Homo sapiens) (UniProt P23443); assay: Inhibition of human p70S6K at 10 uM relative to control
Ribosomal protein S6 kinase beta-1 (Homo sapiens), sequence (P23443 whole entry, looked up): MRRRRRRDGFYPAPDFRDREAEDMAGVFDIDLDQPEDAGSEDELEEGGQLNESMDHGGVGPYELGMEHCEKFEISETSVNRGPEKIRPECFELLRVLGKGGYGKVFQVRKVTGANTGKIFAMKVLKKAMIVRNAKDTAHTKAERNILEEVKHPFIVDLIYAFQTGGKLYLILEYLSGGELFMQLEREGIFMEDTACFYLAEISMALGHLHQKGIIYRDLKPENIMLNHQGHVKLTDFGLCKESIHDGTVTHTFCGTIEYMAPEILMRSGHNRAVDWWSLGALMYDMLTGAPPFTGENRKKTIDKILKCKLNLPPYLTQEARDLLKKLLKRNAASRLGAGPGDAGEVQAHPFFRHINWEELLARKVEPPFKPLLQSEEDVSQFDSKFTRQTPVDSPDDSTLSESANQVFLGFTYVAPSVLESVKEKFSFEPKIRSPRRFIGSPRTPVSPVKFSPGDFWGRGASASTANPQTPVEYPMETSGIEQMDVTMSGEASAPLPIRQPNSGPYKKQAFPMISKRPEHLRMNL

Ribosomal protein S6 kinase alpha-5 (Homo sapiens), sequence (O75582 whole entry, looked up): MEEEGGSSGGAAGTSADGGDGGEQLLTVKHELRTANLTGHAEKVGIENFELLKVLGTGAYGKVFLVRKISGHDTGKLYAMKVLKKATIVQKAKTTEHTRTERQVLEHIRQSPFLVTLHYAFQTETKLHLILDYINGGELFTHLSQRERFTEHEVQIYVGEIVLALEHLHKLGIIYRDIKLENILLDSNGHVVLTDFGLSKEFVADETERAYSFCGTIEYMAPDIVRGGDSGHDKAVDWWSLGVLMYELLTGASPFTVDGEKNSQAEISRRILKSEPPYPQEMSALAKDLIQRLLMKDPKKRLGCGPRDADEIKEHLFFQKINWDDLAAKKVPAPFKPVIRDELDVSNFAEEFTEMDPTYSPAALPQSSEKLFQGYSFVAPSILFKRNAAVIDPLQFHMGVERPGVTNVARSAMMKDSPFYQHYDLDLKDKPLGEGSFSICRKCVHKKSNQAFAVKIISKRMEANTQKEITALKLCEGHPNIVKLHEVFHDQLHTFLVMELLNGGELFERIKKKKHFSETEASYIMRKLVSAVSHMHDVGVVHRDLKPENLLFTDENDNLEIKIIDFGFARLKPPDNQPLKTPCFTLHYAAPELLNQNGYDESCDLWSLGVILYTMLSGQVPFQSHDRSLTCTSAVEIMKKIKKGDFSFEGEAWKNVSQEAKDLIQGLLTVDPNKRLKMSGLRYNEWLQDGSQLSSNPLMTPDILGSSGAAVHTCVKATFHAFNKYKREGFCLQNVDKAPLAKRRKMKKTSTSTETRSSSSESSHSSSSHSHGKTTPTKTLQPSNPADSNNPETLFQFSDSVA
MAP kinase-activated protein kinase 2 (Homo sapiens), sequence (P49137 whole entry, looked up): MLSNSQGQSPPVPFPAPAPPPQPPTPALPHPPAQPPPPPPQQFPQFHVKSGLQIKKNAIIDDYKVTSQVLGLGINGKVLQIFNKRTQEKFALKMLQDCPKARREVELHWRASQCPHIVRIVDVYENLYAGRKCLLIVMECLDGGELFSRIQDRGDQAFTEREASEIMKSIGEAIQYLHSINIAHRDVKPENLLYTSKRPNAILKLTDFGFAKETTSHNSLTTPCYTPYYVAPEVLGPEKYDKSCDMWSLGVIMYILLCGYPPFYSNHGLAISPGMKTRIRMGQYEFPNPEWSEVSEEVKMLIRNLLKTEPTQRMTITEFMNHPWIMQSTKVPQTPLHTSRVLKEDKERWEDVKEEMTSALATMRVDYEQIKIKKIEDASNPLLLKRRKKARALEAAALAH
Mitogen-activated protein kinase 8 (Homo sapiens), sequence (P45983 whole entry): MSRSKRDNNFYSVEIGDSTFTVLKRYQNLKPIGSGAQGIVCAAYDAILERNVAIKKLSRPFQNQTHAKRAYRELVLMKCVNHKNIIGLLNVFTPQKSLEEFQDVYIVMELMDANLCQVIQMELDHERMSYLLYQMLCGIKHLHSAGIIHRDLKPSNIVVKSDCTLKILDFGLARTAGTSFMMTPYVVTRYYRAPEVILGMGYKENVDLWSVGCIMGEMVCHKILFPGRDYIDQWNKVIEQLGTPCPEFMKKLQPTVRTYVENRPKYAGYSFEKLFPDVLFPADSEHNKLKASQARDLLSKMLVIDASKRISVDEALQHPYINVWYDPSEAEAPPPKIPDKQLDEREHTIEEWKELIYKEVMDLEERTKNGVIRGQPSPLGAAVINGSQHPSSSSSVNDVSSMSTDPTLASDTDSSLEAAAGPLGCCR
Mitogen-activated protein kinase 1 (Homo sapiens), sequence (P28482 whole entry): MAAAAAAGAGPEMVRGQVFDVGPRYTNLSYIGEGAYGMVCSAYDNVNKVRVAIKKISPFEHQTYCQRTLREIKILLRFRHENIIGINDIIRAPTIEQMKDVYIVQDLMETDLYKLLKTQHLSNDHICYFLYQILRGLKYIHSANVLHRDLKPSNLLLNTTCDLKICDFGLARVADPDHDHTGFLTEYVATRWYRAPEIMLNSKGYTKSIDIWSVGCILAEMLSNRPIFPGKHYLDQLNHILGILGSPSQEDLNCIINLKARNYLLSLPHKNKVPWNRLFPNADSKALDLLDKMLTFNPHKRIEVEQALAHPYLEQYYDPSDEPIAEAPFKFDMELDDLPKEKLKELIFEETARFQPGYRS
Glycogen synthase kinase-3 beta (Homo sapiens), sequence (P49841 whole entry, looked up): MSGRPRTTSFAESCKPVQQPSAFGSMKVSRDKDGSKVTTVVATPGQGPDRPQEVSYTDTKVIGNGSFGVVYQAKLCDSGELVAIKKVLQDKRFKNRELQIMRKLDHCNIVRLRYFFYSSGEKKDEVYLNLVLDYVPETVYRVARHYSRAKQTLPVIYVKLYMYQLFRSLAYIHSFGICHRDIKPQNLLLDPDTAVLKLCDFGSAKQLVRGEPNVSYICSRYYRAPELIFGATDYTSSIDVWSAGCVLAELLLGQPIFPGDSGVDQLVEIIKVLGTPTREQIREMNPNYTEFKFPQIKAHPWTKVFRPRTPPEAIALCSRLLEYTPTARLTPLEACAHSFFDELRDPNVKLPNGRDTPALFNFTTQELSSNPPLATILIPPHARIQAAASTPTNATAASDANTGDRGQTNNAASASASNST
MAP kinase-activated protein kinase 5 (Homo sapiens), sequence (Q8IW41 whole entry): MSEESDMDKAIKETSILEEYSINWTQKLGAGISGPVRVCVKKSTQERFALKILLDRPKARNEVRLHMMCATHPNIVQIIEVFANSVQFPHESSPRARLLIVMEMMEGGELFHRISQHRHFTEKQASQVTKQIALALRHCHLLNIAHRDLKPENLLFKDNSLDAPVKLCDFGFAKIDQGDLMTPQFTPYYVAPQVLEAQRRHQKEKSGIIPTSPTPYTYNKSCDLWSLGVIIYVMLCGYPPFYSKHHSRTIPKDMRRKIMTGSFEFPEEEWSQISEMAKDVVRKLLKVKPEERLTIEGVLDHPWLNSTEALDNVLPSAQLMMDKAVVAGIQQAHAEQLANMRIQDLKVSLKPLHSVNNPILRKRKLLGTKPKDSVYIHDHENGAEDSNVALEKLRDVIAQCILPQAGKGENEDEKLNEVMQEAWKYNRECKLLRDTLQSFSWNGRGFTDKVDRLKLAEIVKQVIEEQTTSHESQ
Phosphorylase b kinase gamma catalytic chain, liver/testis isoform (Homo sapiens), sequence (P15735 whole entry, canonical isoform): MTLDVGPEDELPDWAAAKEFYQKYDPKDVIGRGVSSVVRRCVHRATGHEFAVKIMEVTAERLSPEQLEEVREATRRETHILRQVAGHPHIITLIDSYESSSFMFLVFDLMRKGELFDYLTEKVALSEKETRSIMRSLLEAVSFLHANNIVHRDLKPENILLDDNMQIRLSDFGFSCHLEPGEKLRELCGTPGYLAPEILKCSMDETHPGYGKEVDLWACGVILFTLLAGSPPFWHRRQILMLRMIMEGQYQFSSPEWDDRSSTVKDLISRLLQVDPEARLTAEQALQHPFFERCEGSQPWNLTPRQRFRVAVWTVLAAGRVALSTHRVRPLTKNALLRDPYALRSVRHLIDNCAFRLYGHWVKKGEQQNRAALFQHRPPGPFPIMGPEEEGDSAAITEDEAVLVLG
Serine/threonine-protein kinase Sgk1 (Homo sapiens), sequence (O00141 whole entry): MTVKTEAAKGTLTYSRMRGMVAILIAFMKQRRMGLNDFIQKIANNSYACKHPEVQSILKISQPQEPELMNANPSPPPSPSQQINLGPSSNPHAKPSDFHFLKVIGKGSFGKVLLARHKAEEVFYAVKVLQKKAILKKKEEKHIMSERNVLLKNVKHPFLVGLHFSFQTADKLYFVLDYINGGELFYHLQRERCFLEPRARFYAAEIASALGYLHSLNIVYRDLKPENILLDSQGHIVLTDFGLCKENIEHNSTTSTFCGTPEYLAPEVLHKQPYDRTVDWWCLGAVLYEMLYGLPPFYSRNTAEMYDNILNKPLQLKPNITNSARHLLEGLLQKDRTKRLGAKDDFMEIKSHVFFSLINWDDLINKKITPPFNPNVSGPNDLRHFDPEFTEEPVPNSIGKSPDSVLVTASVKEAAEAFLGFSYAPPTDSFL
RAC-alpha serine/threonine-protein kinase (Homo sapiens), sequence (P31749 whole entry): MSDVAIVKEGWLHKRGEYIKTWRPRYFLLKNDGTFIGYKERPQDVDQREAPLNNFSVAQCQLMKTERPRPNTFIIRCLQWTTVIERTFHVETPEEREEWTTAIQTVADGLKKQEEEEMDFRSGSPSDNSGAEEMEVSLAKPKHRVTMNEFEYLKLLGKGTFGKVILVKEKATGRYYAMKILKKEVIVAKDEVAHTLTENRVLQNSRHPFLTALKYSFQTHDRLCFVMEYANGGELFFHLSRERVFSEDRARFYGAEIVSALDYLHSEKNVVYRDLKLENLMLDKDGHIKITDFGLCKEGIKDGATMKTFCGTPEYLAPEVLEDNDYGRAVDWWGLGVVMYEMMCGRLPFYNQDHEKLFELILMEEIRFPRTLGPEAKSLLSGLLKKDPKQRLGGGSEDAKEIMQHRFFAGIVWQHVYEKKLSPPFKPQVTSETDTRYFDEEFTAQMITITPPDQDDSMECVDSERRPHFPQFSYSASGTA

Cl.O=c1[nH]nc2c(NCCCc3cccc(OCCN4CCOCC4)c3)cc(Cl)cn12
EC50 [1]: 3840 nM | IC50 [2]: 247 nM

Cl.O=c1[nH]nc2c(NCCCc3cccnc3)cc(Cl)cn12
EC50 [1]: 1680 nM | IC50 [2]: 520 nM

Cl.O=c1[nH]nc2c(NCCCc3ccncc3)cc(Cl)cn12
inhibition (Homo sapiens): 0% | inhibition [3]: 53% | half-life [4]: 72 min | inhibition [5]: 99% | half-life [6]: 24 min | inhibition [7]: -1% | inhibition [8]: 10% | inhibition [9]: 9% | concentration at 0.25 h [10]: 214 ng/g | concentration at 0.25 h [11]: 634 ng/mL | inhibition [12]: 21% | Kp at 0.75 h [13]: 0.1 | inhibition [14]: 25% | inhibition [15]: 34% | inhibition [16]: 5% | inhibition [17]: 22% | concentration at 0.75 h [18]: 1050 ng/mL | inhibition [19]: 18% | inhibition [20]: 12% | inhibition [21]: 54% | clearance [22]: 20 mL/min/kg | inhibition [23]: 9% | inhibition [24]: 14% | inhibition [25]: 2% | solubility [26]: > 10000 µg/mL | inhibition [27]: 9% | inhibition [28]: 90% | inhibition [29]: 15% | bioavailability [30]: 83% | inhibition [31]: 19% | inhibition [32]: 27% | AUC(0-inf) [33]: 2490 ng·h/mL | inhibition [34]: 1% | inhibition [35]: 5% | EC50 [1]: 1780 nM | AUC(0-inf) [36]: 3460 ng·h/mL | concentration at 0.75 h [37]: 107 ng/g | IC50 [2]: 111 nM | inhibition [38]: -1% | inhibition [39]: 19% | Kp at 0.25 h [40]: 0.34 | inhibition [41]: 14%

Cc1cc(NCCCN2CCNCC2)c2n[nH]c(=O)n2c1.Cl
IC50 [2]: > 50000 nM

Nc1cccn2c(=O)[nH]nc12
IC50 [2]: > 50000 nM

Cc1ccc(CCCNc2cc(Cl)cn3c(=O)[nH]nc23)cn1.Cl
EC50 [1]: 2740 nM | IC50 [2]: 342 nM

Cc1cc(NCCCc2ccc(C)nc2)c2n[nH]c(=O)n2c1.Cl
EC50 [1]: 1250 nM | IC50 [2]: 309 nM

Cc1cc(NCCCn2ccnc2)c2n[nH]c(=O)n2c1.Cl
EC50 [1]: 13300 nM | IC50 [2]: 1360 nM

COc1ccc(OCCNc2cccn3c(=O)[nH]nc23)cc1
IC50 [2]: 13000 nM

Cl.O=c1[nH]nc2c(NCCCc3ccnc(Cl)c3)cc(Cl)cn12
EC50 [1]: 2630 nM | IC50 [2]: 199 nM

Cc1cc(NCCCc2ccnc(Cl)c2)c2n[nH]c(=O)n2c1.Cl
EC50 [1]: 12100 nM | IC50 [2]: 774 nM

Cc1cc(NCCCc2ccncc2)c2n[nH]c(=O)n2c1.Cl
EC50 [1]: 6230 nM | IC50 [2]: 607 nM

COc1cc(CCCNc2cc(C)cn3c(=O)[nH]nc23)ccn1.Cl
EC50 [1]: 9110 nM | IC50 [2]: 641 nM

Cc1cc(N(C)CCCc2ccccn2)c2n[nH]c(=O)n2c1.Cl
IC50 [2]: 50000 nM

COc1ccc(OCCNc2cc(C)cn3c(=O)[nH]nc23)cc1
IC50 [2]: 7010 nM

Cc1cc(NCCCc2cccnc2)c2n[nH]c(=O)n2c1.Cl
EC50 [1]: 5440 nM | IC50 [2]: 354 nM

Cc1cc(NCCCc2ccccn2)c2n[nH]c(=O)n2c1.Cl
EC50 [1]: 21100 nM | IC50 [2]: 1200 nM

Cc1cc(NCCCc2ccc(N)cc2)c2n[nH]c(=O)n2c1.Cl
EC50 [1]: 18400 nM | IC50 [2]: 1010 nM

COc1ccc(OCCn2nc3c(N)cccn3c2=O)cc1
IC50 [2]: > 50000 nM

Cc1cc(CCCNc2cc(Cl)cn3c(=O)[nH]nc23)ccn1.Cl
EC50 [1]: 7030 nM | IC50 [2]: 818 nM

COc1cccc(CCCNc2cc(Cl)cn3c(=O)[nH]nc23)c1
EC50 [1]: 2710 nM | IC50 [2]: 190 nM

COc1ccc(CCC(=O)Nc2cccn3c(=O)[nH]nc23)cc1
IC50 [2]: > 50000 nM

Cl.Nc1cc(CCCNc2cc(Cl)cn3c(=O)[nH]nc23)ccn1
EC50 [1]: 2360 nM | IC50 [2]: 249 nM
